For orientation: IC50 means the concentration that gives 50% inhibition. The low end stands for inhibition by little substance, the high end for a need for much substance. By inhibition is commonly meant the drop in the measured response relative to a control, in per cent. High values mean a strong effect, low ones a weak effect.

We go through 15 molecules from ChEMBL document CHEMBL1240462, “Synthesis and pharmacological evaluation of new methyloxiranylmethoxyxanthone analogues” (Eur J Med Chem, 2010).

Test [1] deals with DU-145. The test can be described thus: Cytotoxicity against human DU145 cells after 4 days by MTT assay. It is filed as functional, cell-based. Particulars: DU-145, 96 h. Summed up:
(§1)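 Cells seeded at 2-4 × 10^4 per well and attached overnight in medium with 10% FBS, 5% CO₂, 37 °C. Medium replaced on day 1 with graded compound concentrations. On day 4, MTT added (0.5 mg/mL final) for 4 h, formazan dissolved in DMSO, absorbance read at 570 nm. IC50 from four-parameter logistic fit; mean ± SD of three experiments in triplicate.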
(Tetrazolium assays rely on reduction of a dye to a coloured formazan, in cell work by metabolically active cells.)

The subject of test [2] is HCT-116. The test can be described thus: Cytotoxicity against human HCT116 cells after 4 days by MTT assay. Particulars: HCT-116, 96 h. It is filed as functional, cell-based. Summed up:
as §1

For test [3], the system named is MCF7. The test can be described thus: Cytotoxicity against human MCF7 cells after 4 days by MTT assay. It is filed as functional, cell-based. Particulars: MCF7, 96 h. Summed up: as §1
The target in test [4] is DNA topoisomerase 2-alpha (Homo sapiens) (UniProt P11388). The test can be described thus: Inhibition of human topoisomerase 2alpha-mediated relaxation of supercoiled pBR322 DNA at 20 uM after 30 mins by agarose gel electrophoresis.
Chain of DNA topoisomerase 2-alpha (Homo sapiens) (P11388 whole entry): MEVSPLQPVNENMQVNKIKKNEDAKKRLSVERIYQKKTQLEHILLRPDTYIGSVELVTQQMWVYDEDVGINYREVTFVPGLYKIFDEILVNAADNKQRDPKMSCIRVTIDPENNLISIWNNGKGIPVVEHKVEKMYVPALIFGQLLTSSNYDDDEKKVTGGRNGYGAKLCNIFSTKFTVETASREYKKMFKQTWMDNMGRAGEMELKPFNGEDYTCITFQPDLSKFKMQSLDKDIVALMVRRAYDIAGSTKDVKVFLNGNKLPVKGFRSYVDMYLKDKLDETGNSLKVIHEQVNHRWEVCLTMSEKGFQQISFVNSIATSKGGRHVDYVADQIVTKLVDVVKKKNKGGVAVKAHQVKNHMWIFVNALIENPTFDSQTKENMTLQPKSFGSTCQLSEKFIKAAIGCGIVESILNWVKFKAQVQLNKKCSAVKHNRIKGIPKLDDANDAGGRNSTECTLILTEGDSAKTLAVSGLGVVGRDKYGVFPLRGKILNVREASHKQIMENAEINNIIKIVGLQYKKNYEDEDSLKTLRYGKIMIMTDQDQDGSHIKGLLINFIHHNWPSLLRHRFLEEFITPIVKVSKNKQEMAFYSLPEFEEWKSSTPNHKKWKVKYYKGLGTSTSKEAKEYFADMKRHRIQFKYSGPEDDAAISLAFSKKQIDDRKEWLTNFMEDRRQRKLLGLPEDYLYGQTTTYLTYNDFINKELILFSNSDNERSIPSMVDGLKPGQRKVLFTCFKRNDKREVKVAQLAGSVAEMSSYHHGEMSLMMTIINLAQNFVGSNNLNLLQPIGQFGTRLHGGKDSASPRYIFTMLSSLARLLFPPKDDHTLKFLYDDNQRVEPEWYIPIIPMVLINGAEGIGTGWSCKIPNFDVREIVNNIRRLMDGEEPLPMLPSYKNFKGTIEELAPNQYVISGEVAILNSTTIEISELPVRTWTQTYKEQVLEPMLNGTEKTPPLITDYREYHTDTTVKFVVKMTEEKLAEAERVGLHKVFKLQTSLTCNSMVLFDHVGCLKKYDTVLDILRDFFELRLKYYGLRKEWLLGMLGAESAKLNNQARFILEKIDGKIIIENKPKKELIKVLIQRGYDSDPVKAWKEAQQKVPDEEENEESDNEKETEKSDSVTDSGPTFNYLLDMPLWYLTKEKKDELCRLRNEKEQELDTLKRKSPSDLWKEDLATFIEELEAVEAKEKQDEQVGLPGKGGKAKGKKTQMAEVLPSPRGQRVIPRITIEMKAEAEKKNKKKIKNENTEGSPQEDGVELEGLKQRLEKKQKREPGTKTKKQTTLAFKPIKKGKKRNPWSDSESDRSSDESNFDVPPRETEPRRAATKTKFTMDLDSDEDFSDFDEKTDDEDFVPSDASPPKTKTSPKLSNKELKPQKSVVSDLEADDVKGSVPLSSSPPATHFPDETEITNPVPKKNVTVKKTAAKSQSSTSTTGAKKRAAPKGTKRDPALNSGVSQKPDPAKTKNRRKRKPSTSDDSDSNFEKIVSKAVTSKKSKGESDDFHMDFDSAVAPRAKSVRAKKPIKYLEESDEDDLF
Test [5] has the same target. The test can be described thus: Inhibition of human topoisomerase 2alpha-mediated relaxation of supercoiled pBR322 DNA at 100 uM after 30 mins by agarose gel electrophoresis.
In a further test the test system is MDA-MB-231. The test can be described thus: Cytotoxicity against human MDA-MB-231 cells after 4 days by MTT assay. It is filed as functional, cell-based. Particulars: MDA-MB-231, 96 h. Summed up:
as §1

Test [6] concerns HeLa. The test can be described thus: Cytotoxicity against human HeLa cells after 4 days by MTT assay. Particulars: 96 h. In kind it is functional, cell-based. Summed up: as §1
Test [7] concerns DU-145. The test can be described thus: Ratio of compound IC50 to adriamycin IC50 for human DU145 cells. It is filed as functional.
The subject of test [8] is HeLa. The test can be described thus: Ratio of compound IC50 to adriamycin IC50 for human HeLa cells. In kind it is functional.
For test [9], the system named is HCT-116. The test can be described thus: Ratio of compound IC50 to adriamycin IC50 for human HCT116 cells. In kind it is functional.
For test [10], the system named is MCF7. The test can be described thus: Ratio of compound IC50 to adriamycin IC50 for human MCF7 cells. In kind it is functional.
Another test relates to Nucleic Acid. Description: Binding affinity to Escherichia coli linearized pBR322 DNA at 100 uM after 2 hrs by agarose gel electrophoresis. In kind it is nucleic-acid assay. Summed up:
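DNA cross-linking: 0.5 µg EcoRI-linearized, ethanol-precipitated pBR322 incubated with compound (100 μM) for 2 h at RT in 10 mM Tris-HCl, 1 mM EDTA, pH 8.0. Run on denaturing 1.2% alkaline agarose (50 mM NaOH, 1 mM EDTA running buffer), then neutralized 1 h in 100 mM Tris, 150 mM NaCl, pH 7.6.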

Structures can show the parent of a compound that is named as a salt. Calls of active or inactive are those of the source. The calls are words filed in the database; no cut-off is given here.

As for `COc1cccc2c(=O)c3c(O)cc(OCC(C)(O)CCl)cc3oc12` (centres undefined), the IC50 in the test with DU-145 [1] was 7.2 µM; in the test with HCT-116 [2], 15.8 µM; in the test with MCF7 [3] it was 88.4 µM; in the test with MDA-MB-231 it was 15.4 µM; in the test on HeLa [6], 68.2 µM. The inhibition was 41% in [4] and 85% in test [5].
On to `COc1cc([C@@H]2c3cc4c(cc3[C@@H](O[C@@H]3O[C@@H]5CO[C@@H](C)O[C@H]5[C@H](O)[C@H]3O)[C@H]3COC(=O)[C@H]23)OCO4)cc(OC)c1O` [ETOPOSIDE], for which the IC50 in the test on DU-145 [1] worked out at 13.8 µM; with HCT-116 [2], 11.9 µM; with MCF7 [3] it was 17.5 µM.
Turning to `COc1cccc2c(=O)c3c(OCC4(C)CO4)cc(OCC4(C)CO4)cc3oc12` (centres undefined), the “Ratio IC50” value in the test with DU-145 [7], in the test with HeLa [8], with HCT-116 [9] and with MCF7 [10] was 2 each time. In addition, the half-inhibitory concentration (IC50) in the test with DU-145 [1] is 0.9 µM; in the test on HCT-116 [2] it was 0.8 µM; in the test with MCF7 [3] it was 2.5 µM; in the test with MDA-MB-231 it was 5.1 µM; in the test on HeLa [6] it was 1.5 µM. Moreover, the inhibition amounted to 15% in [4] and 48% in test [5]. Also, in the test on Nucleic Acid, the result was Active.
Take `COc1cc(OCC(O)CCl)cc2oc3ccccc3c(=O)c12` (centres undefined): the IC50 with DU-145 [1] is 40.1 µM; with HCT-116 [2], 21.6 µM; in the test with MCF7 [3], above 100 µM; in the test with MDA-MB-231 it was above 100 µM; in the test on HeLa [6] it was above 100 µM. The values for the inhibition in test [4] and in [5] were 1% and 33%, respectively.
In the case of `COc1cccc2c1C(=O)c1c(O)c3c(c(O)c1C2=O)C[C@@](O)(C(=O)CO)C[C@@H]3O[C@H]1C[C@H](N)[C@H](O)[C@H](C)O1` [DOXORUBICIN HYDROCHLORIDE], the IC50 was 1.4 µM with DU-145 [1], 4 µM in the test on HCT-116 [2] and 4.4 µM in the test with MDA-MB-231.
In the case of `CC(O)(CCl)COc1cc(O)c2c(=O)c3ccccc3oc2c1` (centres undefined), the IC50 is above 100 µM in the test on DU-145 [1]; 47.1 µM in the test with HCT-116 [2]; above 100 µM with MCF7 [3]; above 100 µM in the test with MDA-MB-231; above 100 µM in the test with HeLa [6]. Also, the inhibition in test [4] came to 20%; in test [5], 52%.
On to `COc1cccc2c(=O)c3c(OC)cc(OCC4CO4)cc3oc12` (centres undefined), for which the “Ratio IC50” value in the test with DU-145 [7], with HeLa [8], with HCT-116 [9] and in the test on MCF7 [10] was 2 in each case. The IC50 with DU-145 [1] was found to be 0.8 µM; in the test with HCT-116 [2], 1.5 µM; with MCF7 [3], 8 µM; in the test on MDA-MB-231, 3.8 µM; in the test with HeLa [6], 6.2 µM. In addition, the figures for the inhibition in test [4] and in test [5] were 0% and 4%, respectively.
Take `COc1cc(OCC2CO2)cc2oc3ccccc3c(=O)c12` (centres undefined): the IC50 in the test with DU-145 [1] is 1.5 µM; with HCT-116 [2] it was 6.6 µM; with MCF7 [3], 14 µM; in the test with MDA-MB-231, 10.9 µM; in the test on HeLa [6] it was 10.5 µM. The values for the inhibition in test [4] and in [5] were 5% and 51%, respectively.
In the case of `COc1cccc2c(=O)c3c(OC)cc(OCC(O)CCl)cc3oc12` (centres undefined), the IC50 is 15.3 µM with DU-145 [1]; 16.4 µM in the test with HCT-116 [2]; 51.7 µM in the test on MCF7 [3]; 56 µM in the test with MDA-MB-231; 59.5 µM in the test with HeLa [6]. Besides, the inhibition in [4] worked out at 2%; in test [5] it was 83%.
For the molecule `CC1(COc2cc(OCC3(C)CO3)c3c(=O)c4ccccc4oc3c2)CO1` (centres undefined), the half-inhibitory concentration (IC50) in the test on DU-145 [1] stood at 3.9 µM; with HCT-116 [2], 2.6 µM; in the test with MCF7 [3], 15.2 µM; in the test with MDA-MB-231, 68.2 µM; with HeLa [6], 15.8 µM. Also, the inhibition in test [4] is 24%; in test [5], 41%. Also, the result with Nucleic Acid was Active.
Consider `CC[C@@]1(O)C(=O)OCc2c1cc1n(c2=O)Cc2cc3ccccc3nc2-1` [CAMPTOTHECIN], for which the IC50 amounted to 2.3 µM in the test with HCT-116 [2], 14.2 µM with MCF7 [3] and 1.1 µM with HeLa [6].
On to `CC1(COc2cc(O)c3c(=O)c4ccccc4oc3c2)CO1` (centres undefined), for which the IC50 with DU-145 [1] stood at 18.9 µM; in the test on HCT-116 [2] it was 12.1 µM; in the test with MCF7 [3], 15 µM; in the test with MDA-MB-231, 41.7 µM; with HeLa [6] it was 14.3 µM. In addition, the results for the inhibition in test [4] and in test [5] were 11% and 25%, respectively.
As for `COc1cccc2c(=O)c3c(O)cc(OCC4(C)CO4)cc3oc12` (centres undefined), the concentration for half-maximal inhibition (IC50) was above 100 µM in the test with DU-145 [1]; 69.1 µM in the test with HCT-116 [2]; above 100 µM with MCF7 [3]; above 100 µM with MDA-MB-231; above 100 µM in the test with HeLa [6]. Besides, the inhibition in test [4] was found to be 3%; in test [5], 23%.
`COc1cccc2c(=O)c3c(OCC(O)CCl)cc(OCC4CO4)cc3oc12` (centres undefined): the half-inhibitory concentration (IC50) was 3.9 µM in the test on DU-145 [1]; 9.9 µM with HCT-116 [2]; 69 µM in the test with MCF7 [3]; 18.9 µM with MDA-MB-231; 41.7 µM in the test on HeLa [6]. The inhibition in test [4] was 27%; in test [5] it was 65%.
With `COc1cccc2c(=O)c3c(OCC4CO4)cc(OCC4CO4)cc3oc12` (centres undefined), the 50% inhibitory concentration (IC50) amounted to 2.4 µM in the test with DU-145 [1]; 2 µM in the test on HCT-116 [2]; 9.9 µM with MCF7 [3]; 5.4 µM in the test with MDA-MB-231; 4.7 µM with HeLa [6]. Further, the inhibition turned out to be 9% in test [4] and 71% in test [5]. The outcome in the test on Nucleic Acid was Active.
